The chains are these.
B1: tRNA (parent)
chain: GUUCCGUUGGCGUAAUGGUAACGCGUCUCCCUCCUAAGGAGAAGACUGCGGGUUCGAGUCCCGUACGGAACG

Fewer inactive variants are shown than the library holds. A value given as a limit tells only on which side of the number the result lay.

Variants of B1 are the subject of the data set. As to the kind of experiment: yeast fitness relative to wild type (ratio to wild type); higher = fitter; tRNA-Arg(CCU), competitive growth, 37 C, YPD. In outline: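 Changes in genotype frequencies gave Darwinian fitness relative to wild type. Frequencies were read by 100-nucleotide paired-end sequencing of gene amplicons before and after pooled Saccharomyces cerevisiae strains, carrying tRNA-Arg(CCU) gene variants at the native locus, were competed in YPD at 37°C for 24 hours in six replicates. A genotype was kept only with ≥ 100 starting reads, and estimates < 0.5 were set to 0.5.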
U47C G58U A65U: the yeast fitness was determined as 0.511.
Regarding C5U U28C A45C, the yeast fitness came to 0.672.
As for G23A C34U A43U G44C C60U, the yeast fitness is ≤ 0.5.
Turning to A45C G50A C62U, the yeast fitness amounted to 0.868.
For C29A C31U A43C G44C A65U, the yeast fitness is ≤ 0.5.
The result for G6C U7C G9C A65G reads ≤ 0.5; that for A45U A69U, 1.05.
Then A36C U47A G48C, with ≤ 0.5; and U3G C30G A40C C46U, with 0.57.
As for U2A G6C A21G U32C U59G C66U A70C, the yeast fitness is ≤ 0.5.
With C34U A40U A57U, the yeast fitness was ≤ 0.5.
The result for C5G C66U G67A reads 0.533; that for A37C A42U, 0.809; that for U19C A42G C46A C55G, ≤ 0.5.
Take U3C A20G U47C: the yeast fitness is 0.686.
As for U2A C5G A40G A45C, the yeast fitness was ≤ 0.5.
The result for C4G C24A C46U A70G reads ≤ 0.5.
In the case of G23C G39C G50A G68C, the yeast fitness was ≤ 0.5.
U28C A36C U47A G58C G67U: the yeast fitness is ≤ 0.5.
The result for C24U G39A A65U reads 0.528.
On to G12A G23A U35G A36G C62U A69G, for which the yeast fitness was ≤ 0.5.
As to C33U A43G C66U, the yeast fitness amounted to 0.544.
Consider A14G G23C A70U, for which the yeast fitness was 0.564.
Turning to U19A C46U G48A U53C, the yeast fitness was 0.784.
Consider C27U A40G U64C, for which the yeast fitness amounted to 0.602.
In the case of C5A U13G, the yeast fitness worked out at 0.841.
Then C5G A20G A36C A70C, with ≤ 0.5; and C5A G67C, with 1.03; and U3G U19A G51A C66G, with ≤ 0.5.
For G6A C11G, the yeast fitness is 0.738.
For U32C C60G A65C, the yeast fitness was 0.501.
Regarding U3A C31A C55U, the yeast fitness was ≤ 0.5.
Consider C11U A42G, for which the yeast fitness amounted to 0.917.
Then C34U A42G A65C, with 0.57.
For the variant C24U A45C G63A, the yeast fitness was found to be 0.601.
For the variant C5A U16A A45G G50A G56A, the yeast fitness was ≤ 0.5.
As to U19C A36G, the yeast fitness was found to be 1.01.
The result for C5G C11G C27G G67U reads ≤ 0.5; that for C33A C34A G56A, ≤ 0.5.
In the case of G9A U16A C30G A57C, the yeast fitness is ≤ 0.5.
The result for U7G A14U U19A C22U C61A reads ≤ 0.5.
Then A43G G56A C66U G68U, with 0.557; and A20C C46A C49G G63A, with ≤ 0.5.
Then C5G A20C U54A, with 0.616; and G9C U13A G25A A40C A57C G58A C61A G67A, with ≤ 0.5; and C11A C46U G48A C55U U59A, with ≤ 0.5.
On to C29U A37C G41A A70C, for which the yeast fitness was ≤ 0.5.
A14G C30A C34A A43C C60G C62A: the yeast fitness is ≤ 0.5.
C22G C55U U59A A65C: the yeast fitness was ≤ 0.5.
Regarding U2G C29U U54C A57G U59C, the yeast fitness is ≤ 0.5.
As to G6C U7G C24U C27A A57G, the yeast fitness is ≤ 0.5.
The result for U35C C49U reads 0.755; that for C5G C46A A57G, 0.705.
As to U2A A40U A70U, the yeast fitness turned out to be 0.696.
In the case of A45C G68C, the yeast fitness worked out at 0.839.
For G25C C31U U32A A70G, the yeast fitness is ≤ 0.5.
As to C29U G38C C49U G68A, the yeast fitness is ≤ 0.5.
Take G12A A20G G63A: the yeast fitness was ≤ 0.5.
Regarding G25A C49A G68C, the yeast fitness is ≤ 0.5.
For the variant U7A U28A U32G G50C U54C, the yeast fitness is ≤ 0.5.
For the variant A14U G52C, the yeast fitness was ≤ 0.5.
Regarding U13G G18A A20U C31G, the yeast fitness came out at 0.566.
Take C4U: the yeast fitness was 0.989.
For A14G C29G C31U A70C, the yeast fitness was found to be 0.51.
On to C61G G63C G68A, for which the yeast fitness was ≤ 0.5.
With U26A C49U A57U, the yeast fitness was ≤ 0.5.
Consider U8G A37U G63C, for which the yeast fitness is ≤ 0.5.
Regarding C49G C66A, the yeast fitness is 0.654.
Regarding U8G A15C U28A, the yeast fitness was ≤ 0.5.
As for C31G A57U G58C, the yeast fitness was ≤ 0.5.
Take U26A G38C U47A C49A: the yeast fitness was ≤ 0.5.
With C4G C30A A42U C55U C66A, the yeast fitness was ≤ 0.5.
The result for G6A C62A reads 0.873; that for C4A A14U A20C U28G G67A A70G, ≤ 0.5; that for A36G G68C A70G, ≤ 0.5.
For the variant G10A U54G C61U, the yeast fitness worked out at 0.55.
Then U2A G44C C55A, with ≤ 0.5; and A20G C27U U28G, with 0.565.
U3C A57C: the yeast fitness amounted to 0.504.
Turning to G52C A57U C60U C62U, the yeast fitness was ≤ 0.5.
On to C11A A43G C46G A65U, for which the yeast fitness is ≤ 0.5.
The result for C5U U7C C30A A42C reads 0.583.
Regarding C30U C55A, the yeast fitness is 0.667.
Take U32G G39C A57U U59A A69C: the yeast fitness is ≤ 0.5.
For the variant G18C C34U A69C, the yeast fitness was ≤ 0.5.
For C4A U16C C33U A42G, the yeast fitness was ≤ 0.5.
With G17A C31A C33U U59G A65C, the yeast fitness was ≤ 0.5.
Consider U3G C30U G48C A65U G68C, for which the yeast fitness is ≤ 0.5.
With A40U U53G, the yeast fitness was found to be 0.638.
Regarding C4U A36C U59A, the yeast fitness was ≤ 0.5.
With U2A C60G, the yeast fitness is 0.666.
As for C5A G12A C33U, the yeast fitness is ≤ 0.5.
On to C5G A15U U53A, for which the yeast fitness was ≤ 0.5.
The result for G10C C22A C24G U53A G67A reads ≤ 0.5; that for C11G A36U A40C, 0.612; that for C11G A21U U26C U47C G68C, ≤ 0.5.
With U13G U35G A40G G58C A65U, the yeast fitness was ≤ 0.5.
Regarding A43G U53C C55U, the yeast fitness was determined as 0.561.
C5G A42G C49G A70U: the yeast fitness is ≤ 0.5.
The result for C34A A37U G44A G51A C55A reads 0.603.
Consider G6A G25A A45U C62A, for which the yeast fitness was ≤ 0.5.
Consider U8C G41A A65G, for which the yeast fitness was determined as 0.63.
C5U U19G U53A: the yeast fitness was 0.529.
Regarding C4U U35A, the yeast fitness is 0.659.
Take G10A C27U G67C: the yeast fitness came out at 0.627.
Regarding G6C U16G A45U, the yeast fitness stood at 0.584.
For the variant A14U U19A A21C G48C G63A A70G, the yeast fitness is ≤ 0.5.
Turning to C4A C22A C55U, the yeast fitness is ≤ 0.5.
The result for A65U A70G reads 1.05; that for C34U A45U C62A, ≤ 0.5; that for C4A A20U U28A C31U C55G A57C, ≤ 0.5.
Take C11U A15U G56C: the yeast fitness is ≤ 0.5.
In the case of U3A A20U G67U, the yeast fitness is 0.598.
Take C5G C46A G48A U64G: the yeast fitness was 0.546.
For the variant G10C A43C C49U A69U, the yeast fitness is ≤ 0.5.
Then C34U G48A C55U, with 0.638; and A20G A45U G63C, with 0.539; and C33U A40U G56C, with ≤ 0.5.
For the variant C5G C22U C27U A36G, the yeast fitness is ≤ 0.5.
Regarding G10A U13A C24A, the yeast fitness worked out at 0.582.
For C4G C60G, the yeast fitness amounted to 0.615.
With A14U A45C U47C C55U A65C A69C, the yeast fitness was ≤ 0.5.
Then C4U C22G A57U G63C, with ≤ 0.5; and C33G A57U A70U, with ≤ 0.5.
In the case of U2G U47G G67U, the yeast fitness was ≤ 0.5.
For C27A G68C, the yeast fitness turned out to be 0.893.
As for C33A G38C A43G, the yeast fitness was ≤ 0.5.
Then G9A A14U A21U A69C, with 0.755.
On to G39C A42U C60G C62U G67C, for which the yeast fitness was ≤ 0.5.
For the variant A15U C31U C49U G52A A57U G58C, the yeast fitness is ≤ 0.5.
In the case of C34G C60G, the yeast fitness is 0.782.
Consider A21C U64A, for which the yeast fitness turned out to be 0.799.
The result for G18C C24U C30G reads ≤ 0.5; that for C46A G50A, 0.925.
As to G23A U47C C55U A69C, the yeast fitness is ≤ 0.5.
On to C31U A40G G48C A57U U59A A69C, for which the yeast fitness is ≤ 0.5.
For A42G C61G C66U, the yeast fitness is ≤ 0.5.
Then G18A U19C, with 0.79; and U3C A14C, with 0.703.
As for C5U U8A G18A A69C, the yeast fitness is ≤ 0.5.
With A14C G67A, the yeast fitness was found to be 0.695.
C5U C22U C27U A42G C55A C60A A70U: the yeast fitness worked out at 0.57.
G6C A14C C24U C29A G39C: the yeast fitness was ≤ 0.5.
Turning to A21C C24A U32A, the yeast fitness was ≤ 0.5.
C22A C29G C61U: the yeast fitness is ≤ 0.5.
The result for G9A G56A A70C reads 1.03; that for C29U U53A, 0.625.
Regarding A21C A43G G48C, the yeast fitness is ≤ 0.5.
For the variant C5G C11G A15U U54C C61G A70C, the yeast fitness was ≤ 0.5.
C5A G17C A42C A57C: the yeast fitness was ≤ 0.5.
With U2C A40C G50A C66U, the yeast fitness was ≤ 0.5.
Consider C24A G39A, for which the yeast fitness turned out to be 0.66.
The result for C33G G44A G56A reads ≤ 0.5.
Consider C5A U19G A43U, for which the yeast fitness is 0.656.
Take C33G C61U: the yeast fitness amounted to 0.711.
As for C22U G23A U54G A57U, the yeast fitness was ≤ 0.5.
Regarding C11A C22U U35C, the yeast fitness is ≤ 0.5.
As for C4U A36U A45C C61G A70C, the yeast fitness is 0.852.
As for G9A A65G C66U, the yeast fitness was determined as 0.815.
Then A42U G44C U54A C66U G67A, with ≤ 0.5; and C5G C27U A57U, with ≤ 0.5; and C11A C29U A43C A65U, with ≤ 0.5.
On to A15U C29A C34G U59A A69C, for which the yeast fitness was ≤ 0.5.
Turning to A15U C34U A57U C60U, the yeast fitness is 0.725.
Regarding C11U G39A, the yeast fitness was 0.947.
Then A36C A40U, with 0.604; and C29G G38C G44A, with 0.668.
